For 16 molecules, EC50 and CC50 results are on record in ChEMBL document CHEMBL4118188, “A small diversity library of α-methyl amide analogs of sulindac for probing anticancer structure-activity relationships” (Bioorg Med Chem Lett, 2018).

A value given as a limit tells only on which side of the number the result lay.

By EC50 is commonly meant the concentration at which the effect is half-maximal. Usually CC50 stands for the concentration giving 50% cytotoxicity. A higher CC50 goes with lower toxicity to the cells.

A short description of test [1]: Growth inhibition of mouse CPC300 cells measured after 72 hrs by Celltiter-Glo reagent based assay. It counts as functional. The method in brief: (§1)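 Cell line sources: Raji is a Burkitt's lymphoma line (FAB L3); Jurkat E6-1 is an acute T-cell leukemia line; REH is a patient-derived precursor B-cell ALL line expressing only wild-type MLL and wild-type AF4; 697 was established from bone marrow of children with relapsed ALL; CPC300 derives from a mouse model of choroid plexus carcinoma.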

Another test concerns Jurkat E6.1. In words: Growth inhibition of human Jurkat E6-1 cells measured after 72 hrs by Celltiter-Glo reagent based assay. In kind it is functional, cell-based. The method in brief:
as §1
On the technique in general: Cellular ATP, detected with luciferase, serves as a proxy for viable cell number.

In the next test the test system is 697. Put plainly: Growth inhibition of human 697 cells after 72 hrs by CellTiter-Glo reagent based assay. In kind it is functional, cell-based. The method in brief:
as §1

In another test the test system is MDA-MB-231. Put plainly: Growth inhibition of human MDA-MB-231 cells measured after 96 hrs by Celltiter-Glo reagent based assay. It counts as functional. Particulars: MDA-MB-231, 96 h; call rule not given here.
The next test has as its system REH. In words: Growth inhibition of human REH cells measured after 72 hrs by CellTiter-Glo reagent based assay. It counts as functional, cell-based. An outline of the steps: as §1
A further test relates to Raji. In words: Growth inhibition of human Raji cells measured after 72 hrs by Celltiter-Glo reagent based assay. It counts as functional, cell-based. The method in brief: as §1
The test system of another test is HT-29. Put plainly: Growth inhibition of human HT-29 cells measured after 72 hrs by Celltiter-Glo reagent based assay. In kind it is functional. The settings on record: HT-29, 72 h.
Test [2] in a line: Growth inhibition of human NALM16 cells measured after 72 hrs by Celltiter-Glo reagent based assay. In kind it is functional.
The subject of another test is BJ. In words: Growth inhibition of human BJ cells after 72 hrs by CellTiter-Glo reagent based assay. It counts as cell-based.
The next test deals with PC-3. In words: Growth inhibition of human PC3 cells measured after 72 hrs by Celltiter-Glo reagent based assay. In kind it is functional. Particulars: PC-3, 72 h.
The mark [3] stands for this setting: Homo sapiens, REH, 72 h, read-out: EC50.
Where [4] appears, read: Homo sapiens, NALM16, 72 h, read-out: EC50.
[5] abbreviates: Homo sapiens, Raji, 72 h, read-out: EC50.
Setting [6] is: Homo sapiens, Jurkat E6.1, 72 h, read-out: EC50.
The mark [7] stands for this setting: Homo sapiens, 697, 72 h, read-out: EC50.

With `CCN(CC)CCCNC(=O)C(C)C1=C(C)/C(=C/c2ccc(SC)cc2)c2ccc(F)cc21` (stereo not drawn), the EC50 result (in test [1]; with Jurkat E6.1 (jurkat e6.1); with 697 (697); in the test on REH (reh); in the test on Raji (raji); in test [2]) was “Not Active” each time. The EC50 in the test on BJ is more than 7.57 µM. In addition, the CC50 stood at 4.23 µM in the test with MDA-MB-231, 2.17 µM in the test on HT-29 and 6.13 µM with PC-3.

Regarding `CSc1ccc(/C=C2/C(C)=C(C(C)C(=O)N3CCC[C@H]3CN3CCCC3)c3cc(F)ccc32)cc1` (stereo partly drawn), the EC50 result in test [1] is “Not Active”; in the test with Jurkat E6.1 (jurkat e6.1), “Not Active”; in the test with 697 (697), “Not Active”; in the test with REH (setting [3]), 11 µM; in test [2] it was “Not Active”; in the test with BJ it was more than 7.57 µM. Moreover, the results for the CC50 in the test on MDA-MB-231, in the test with HT-29 and in the test on PC-3 were 3.57 µM, 0.84 µM and 3.93 µM, respectively.

Turning to `CCN(CC)CCNC(=O)C(C)C1=C(C)/C(=C/c2ccc(SC)cc2)c2ccc(F)cc21` (stereo not drawn), the EC50 entry in [1] is “Not Active”; in the test on Jurkat E6.1 (jurkat e6.1) it was “Not Active”; in the test on 697 (697), “Not Active”; in the test with REH (setting [3]) it was 14 µM; with Raji (raji) it was “Not Active”; in test [2], “Not Active”. The same molecule showed an EC50 in the test with BJ of more than 7.57 µM. In addition, the values for the CC50 in the test on MDA-MB-231, with HT-29 and with PC-3 were 5.38 µM, 2.03 µM and 6.21 µM, respectively.

On to `CSc1ccc(/C=C2/C(C)=C(C(C)C(=O)N3CCN(CCN(C)C)CC3)c3cc(F)ccc32)cc1` (stereo not drawn), for which the EC50 result in test [1] is “Not Active”; with Jurkat E6.1 (jurkat e6.1), “Not Active”; in the test with 697 (697), “Not Active”; in the test with REH (reh), “Not Active”; in the test on Raji (raji), “Not Active”; in [2] (setting [4]) it was 2.1 µM. Further, the EC50 in the test on BJ was more than 7.57 µM. Further, the CC50 in the test with MDA-MB-231 came to 3.77 µM; in the test on HT-29, 2.02 µM; with PC-3, 5.98 µM.

Turning to `CCN(CCN(C)C)C(=O)C(C)C1=C(C)/C(=C/c2ccc(SC)cc2)c2ccc(F)cc21` (stereo not drawn), the EC50 result in [1] is “Not Active”; in the test with Jurkat E6.1 (jurkat e6.1), “Not Active”; in the test on 697 (697), “Not Active”; in the test with REH (setting [3]), 10 µM; in the test on Raji (setting [5]), less than 0.00038 µM; in test [2], “Not Active”. In the test with BJ, the EC50 was more than 7.57 µM. The CC50 with MDA-MB-231 was found to be 3.18 µM; in the test on HT-29, 1.13 µM; in the test with PC-3 it was 3.54 µM.

Consider `CSc1ccc(/C=C2/C(C)=C(C(C)C(=O)N(CCNC(C)C)C(C)C)c3cc(F)ccc32)cc1` (stereo not drawn), for which the EC50 result (in test [1]; in the test on Jurkat E6.1 (jurkat e6.1); in the test on 697 (697); in the test on REH (reh); in the test on Raji (raji); in test [2]) was “Not Active” in each case. Besides, the EC50 with BJ was more than 7.57 µM. Also, the figures for the cytotoxic concentration (CC50) in the test with MDA-MB-231, with HT-29 and in the test on PC-3 were 3.83 µM, 1.5 µM and 3.91 µM, respectively.

Take `CSc1ccc(/C=C2/C(C)=C(C(C)C(=O)NCCN3CCCC3)c3cc(F)ccc32)cc1` (stereo not drawn): the EC50 result was “Not Active” in [1]; 76 µM with Jurkat E6.1 (setting [6]); 76 µM in the test on 697 (setting [7]); 76 µM in the test on REH (setting [3]); “Not Active” in the test with Raji (raji); “Not Active” in test [2]. In the test with BJ, the concentration for a half-maximal effect (EC50) was more than 7.57 µM. The CC50 with MDA-MB-231 came out at 5 µM; in the test with HT-29, 2.03 µM; with PC-3, 5.68 µM.

Take `CSc1ccc(/C=C2/C(C)=C(C(C)C(=O)NCCN3CCNCC3)c3cc(F)ccc32)cc1` (stereo not drawn): the 50% effective concentration (EC50) entry was “Not Active” in [1]; “Not Active” with Jurkat E6.1 (jurkat e6.1); “Not Active” with 697 (697); 26 µM in the test with REH (setting [3]); 45 µM in the test on Raji (setting [5]); “Not Active” in test [2]. In the test on BJ, the EC50 was more than 7.57 µM. Moreover, the figures for the half-maximal cytotoxic concentration (CC50) in the test on MDA-MB-231, with HT-29 and in the test with PC-3 were 5.32 µM, 2.22 µM and 5.91 µM, respectively.

For `CSc1ccc(/C=C2/C(C)=C(C(C)C(=O)N(CCCNC(C)C)C(C)C)c3cc(F)ccc32)cc1` (stereo not drawn), the EC50 entry in [1] is “Not Active”; in the test with Jurkat E6.1 (jurkat e6.1) it was “Not Active”; in the test on 697 (697) it was “Not Active”; in the test with REH (reh), “Not Active”; in the test with Raji (raji), “Not Active”; in test [2] (setting [4]), 1.5 µM. The EC50 in the test with BJ was more than 7.57 µM. The CC50 worked out at 2.91 µM in the test with MDA-MB-231, 1.26 µM with HT-29 and 3.18 µM in the test with PC-3.

Regarding `COc1cc(/C=C2/C(C)=C(C(C)C(=O)NCc3ccccc3)c3cc(F)ccc32)cc(OC)c1OC` (stereo not drawn), the EC50 result in test [1] is “Not Active”; in the test with Jurkat E6.1 (setting [6]), 7.7 µM; in the test with 697 (setting [7]), 6.1 µM; in the test with REH (setting [3]) it was 7 µM; in the test on Raji (setting [5]), 13 µM; in test [2] (setting [4]), 8 µM. The EC50 in the test on BJ was more than 7.57 µM. Further, the CC50 was determined as 3.81 µM in the test on MDA-MB-231, 2.77 µM in the test on HT-29 and 4.92 µM with PC-3.

As for `CSc1ccc(/C=C2/C(C)=C(C(C)C(=O)N(C)CCN(C)C(=O)[C@@H](N)C(C)C)c3cc(F)ccc32)cc1` (stereo partly drawn), the values for the CC50 in the test with MDA-MB-231, in the test with HT-29 and with PC-3 were 3.86 µM, 2.22 µM and 4.83 µM, respectively.

For `CSc1ccc(/C=C2/C(C)=C(C(C)C(=O)N3CCN(c4ccncc4)CC3)c3cc(F)ccc32)cc1` (stereo not drawn), the EC50 result is “Not Active” in test [1]; “Not Active” in the test with Jurkat E6.1 (jurkat e6.1); 76 µM in the test on 697 (setting [7]); “Not Active” with REH (reh); “Not Active” in the test on Raji (raji); “Not Active” in test [2]. Moreover, in the test with BJ, the half-maximal effective concentration (EC50) was more than 7.57 µM. In addition, the CC50 in the test on MDA-MB-231 is 3.95 µM; with HT-29 it was 2.2 µM; in the test on PC-3, 4.68 µM.

As for `CC1=C(C(C)C(=O)NCCN2CCNCC2)c2cc(F)ccc2/C1=C\c1ccc([S+](C)[O-])cc1` (stereo not drawn), the 50% cytotoxic concentration (CC50) with MDA-MB-231, in the test with HT-29 and in the test with PC-3 was more than 50 µM in each case.

As to `CSc1ccc(/C=C2/C(C)=C(C(C)C(=O)N(C)CCCN(C)C)c3cc(F)ccc32)cc1` (stereo not drawn), the half-maximal effective concentration (EC50) entry was “Not Active” in test [1]; “Not Active” with Jurkat E6.1 (jurkat e6.1); “Not Active” with 697 (697); 38 µM in the test with REH (setting [3]); “Not Active” in the test with Raji (raji); “Not Active” in [2]. Besides, the EC50 with BJ is more than 7.57 µM. The CC50 in the test with MDA-MB-231 worked out at 4.11 µM; in the test with HT-29, 2.12 µM; in the test with PC-3, 5.5 µM.

In the case of `CSc1ccc(/C=C2/C(C)=C(C(C)C(=O)NCCN(C)C)c3cc(F)ccc32)cc1` (stereo not drawn), the EC50 entry in test [1] was “Not Active”; in the test with Jurkat E6.1 (jurkat e6.1) it was “Not Active”; with 697 (697) it was “Not Active”; with REH (reh), “Not Active”; in the test with Raji (raji), “Not Active”; in test [2] (setting [4]), 76 µM. In the test with BJ, this molecule displayed an EC50 of more than 7.57 µM. The CC50 in the test on MDA-MB-231 turned out to be 3.88 µM; in the test with HT-29, 1.8 µM; in the test on PC-3 it was 5.07 µM.

`CC1=C(C(C)C(=O)N(CCNC(C)C)C(C)C)c2cc(F)ccc2/C1=C\c1ccc([S+](C)[O-])cc1` (stereo not drawn): the CC50 in the test on MDA-MB-231 worked out at 21.3 µM; in the test with HT-29, 8.06 µM; with PC-3, 15.2 µM.
